From ChEMBL document CHEMBL3596097, “Stereoselective synthesis and pharmacological evaluation of [4.3.3]propellan-8-amines as analogs of adamantanamines” (Bioorg Med Chem, 2015)
Calls of active or inactive are those of the source. No cut-off for these calls is given here.

Tests used:
[1] = Displacement of [3H]-(+)-MK-801 from phencyclidine binding site of NMDA receptor in pig membranes after 150 mins by scintillation counting analysis; assay type: cell membranes, Sus scrofa
Outline: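 Thawed membrane preparation (about 100 µg protein) incubated with test compound at various concentrations and 2 nM [3H]-(+)-MK-801 (22.0 Ci/mmol) in TRIS/EDTA (5 mM/1 mM, pH 7.5), 150 min, rt. Stopped by rapid filtration over presoaked filtermats, five water washes, melted solid scintillator, then counting. Nonspecific binding was taken with unlabeled (+)-MK-801. Radioligand Kd 2.26 nM.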

[2] = organism: Rattus norvegicus; test: Displacement of [3H]-DTG from sigma-2 receptor in rat liver membranes up to 10 uM after 120 mins by scintillation counting analysis; assay type: cell membranes; conditions: Membrane
[3] = test system: Influenza A virus; test: Antiviral activity against Influenza virus A/FPV/Bratislava/79(H7N7) infected in human A549 cells assessed as viral replication at 5 uM after 24 hrs by plaque assay relative to control; assay type: functional
[4] = target: Sigma non-opioid intracellular receptor 1 (Cavia porcellus) (UniProt Q60492); test: Displacement of [3H]-(+)-pentazocine from sigma-1 receptor in guinea pig brain cortex membranes up to 10 uM after 120 mins by scintillation counting analysis; assay type: cell membranes; conditions: Cerebral cortex
Sequence of Sigma non-opioid intracellular receptor 1 (Cavia porcellus) (Q60492 whole entry): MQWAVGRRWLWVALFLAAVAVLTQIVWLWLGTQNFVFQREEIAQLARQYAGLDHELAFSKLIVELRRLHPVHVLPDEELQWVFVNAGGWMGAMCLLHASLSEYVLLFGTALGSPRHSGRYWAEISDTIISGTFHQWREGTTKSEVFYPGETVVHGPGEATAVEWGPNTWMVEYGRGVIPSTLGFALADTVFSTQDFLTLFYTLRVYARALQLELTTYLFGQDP

[5] = target: Glutamate NMDA receptor; GRIN1/GRIN2A (Homo sapiens, UniProt Q05586+Q12879); test: Displacement of [3H]-(+)-MK-801 from phencyclidine binding site of NMDA receptor in human frontal cortex after 22 hrs by scintillation counting analysis; assay type: tissue-based
Sequence of Glutamate NMDA receptor; GRIN1/GRIN2A (Q12879 whole entry, other chains not shown): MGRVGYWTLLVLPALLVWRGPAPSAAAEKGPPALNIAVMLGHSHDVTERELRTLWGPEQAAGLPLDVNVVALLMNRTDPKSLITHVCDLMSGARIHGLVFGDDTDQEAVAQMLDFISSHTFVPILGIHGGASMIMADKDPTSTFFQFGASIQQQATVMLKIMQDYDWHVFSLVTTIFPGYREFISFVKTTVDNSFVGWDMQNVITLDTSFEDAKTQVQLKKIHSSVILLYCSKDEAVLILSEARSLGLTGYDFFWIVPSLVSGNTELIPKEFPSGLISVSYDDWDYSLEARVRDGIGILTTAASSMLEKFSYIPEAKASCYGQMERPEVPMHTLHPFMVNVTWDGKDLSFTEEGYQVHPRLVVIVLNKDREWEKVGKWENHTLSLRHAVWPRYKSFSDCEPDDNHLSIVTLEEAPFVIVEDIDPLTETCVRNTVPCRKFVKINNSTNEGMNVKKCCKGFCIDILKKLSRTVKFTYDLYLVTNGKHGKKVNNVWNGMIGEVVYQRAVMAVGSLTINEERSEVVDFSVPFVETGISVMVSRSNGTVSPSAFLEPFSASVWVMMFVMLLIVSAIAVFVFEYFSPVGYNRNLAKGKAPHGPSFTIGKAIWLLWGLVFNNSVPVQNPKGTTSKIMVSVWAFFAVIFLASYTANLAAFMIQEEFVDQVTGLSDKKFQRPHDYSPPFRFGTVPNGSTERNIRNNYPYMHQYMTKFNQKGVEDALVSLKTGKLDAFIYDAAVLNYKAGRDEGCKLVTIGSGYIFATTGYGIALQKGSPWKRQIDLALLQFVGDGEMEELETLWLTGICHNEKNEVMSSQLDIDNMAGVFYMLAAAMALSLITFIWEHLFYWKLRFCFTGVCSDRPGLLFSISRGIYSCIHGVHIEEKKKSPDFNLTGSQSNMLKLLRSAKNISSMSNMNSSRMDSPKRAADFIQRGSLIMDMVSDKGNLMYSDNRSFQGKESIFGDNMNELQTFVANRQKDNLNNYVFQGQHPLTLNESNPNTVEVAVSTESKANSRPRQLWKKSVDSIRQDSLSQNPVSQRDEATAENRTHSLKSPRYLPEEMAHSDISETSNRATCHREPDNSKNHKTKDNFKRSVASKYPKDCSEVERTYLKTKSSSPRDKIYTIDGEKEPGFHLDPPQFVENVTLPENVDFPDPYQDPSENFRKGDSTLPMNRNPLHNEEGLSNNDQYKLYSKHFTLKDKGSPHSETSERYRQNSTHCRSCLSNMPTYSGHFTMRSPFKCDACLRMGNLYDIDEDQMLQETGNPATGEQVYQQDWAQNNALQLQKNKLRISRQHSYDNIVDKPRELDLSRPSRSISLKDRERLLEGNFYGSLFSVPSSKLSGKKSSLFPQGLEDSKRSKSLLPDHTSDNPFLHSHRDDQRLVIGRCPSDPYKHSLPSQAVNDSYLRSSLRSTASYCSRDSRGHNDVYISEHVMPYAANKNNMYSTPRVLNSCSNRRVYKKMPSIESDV

## C[C@]12N[C@H](Cc3ccccc31)c1ccccc12 [DIZOCILPINE]
[1]
  Ki: 0.003 µM

## N[C@H]1C[C@@]23CCCC[C@@]2(CCC3)C1
[2]
  inhibition: inactive
[3]
  Activity: 116%
[1]
  Ki: 11 µM
[4]
  inhibition: inactive

## N[C@@H]1C[C@@]23CCCC[C@@]2(CCC3)C1
[2]
  inhibition: inactive
[3]
  Activity: 97%
[1]
  Ki: 16 µM
[4]
  inhibition: inactive

## CC12CC3CC(C)(C1)CC(N)(C3)C2 [MEMANTINE]
[1]
  Ki: 9.74 µM

## NC1CC23CCCCC2(CCC3)C1 (mixture of isomers)
[3]
  Activity: 65%
[1]
  Ki: 10.5 µM

## NC12CC3CC(CC(C3)C1)C2 [AMANTADINE]
[5]
  Ki: 10 µM
[3]
  Activity: 3.9%
[1]
  Ki: 11 µM
